Data from ChEMBL document CHEMBL3392957, “The discovery of 1,2,3,9b-tetrahydro-5H-imidazo[2,1-a]isoindol-5-ones as a new class of respiratory syncytial virus (RSV) fusion inhibitors. Part 1” (Bioorg Med Chem Lett, 2015).

What was measured:
[1] = system: Respiratory syncytial virus; assay: Antiviral activity against Respiratory syncytial virus A2 infected in human Hep2 cells assessed as inhibition of virus-induced cytopathicity after 5 days by MTT assay; format: functional, organism-based; conditions: A2, HEp-2, 120 h
In short: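 HEp2 cells (1.0 × 10⁴/well) infected at low moi (e.g. RSV A2 at moi 0.01) and added to serially diluted compound; 5 days at 37 °C, 5% CO₂. CPE read by MTT (1 mg/ml, 2 h, 37 °C), isopropanol, absorbance 540 nm; EC₅₀ by non-linear regression. SD given where n > 2.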

[2] = Cytotoxicity against human Hep2 cells after 5 days by MTT assay; format: cell-based, HEp-2
In short: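 Uninfected HEp2 cells (1.0 × 10⁴/well) with serially diluted compound, 5 days at 37 °C in 5% CO₂; viability by MTT (1 mg/ml, 2 h), isopropanol, absorbance 540 nm; CC₅₀ by non-linear regression.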

Compound	EC50 [1] [µM]	CC50 at 120 h [2] [µM]
O=C(c1ccc(F)cc1)N1CCN2C(=O)c3ccccc3C12c1ccccc1 (racemic)	1.1	> 20
O=C1c2ccccc2C2(c3ccc(Cl)cc3)NCCN12 (racemic)	> 20	> 70
O=C(c1ccc(F)cc1)N1CCN2C(=O)c3ccccc3C12 (racemic)	> 20	> 20
O=C(c1ccc(F)cc1)N1CCN2C(=O)c3ccccc3C12c1ccc(F)cc1 (racemic)	0.71	> 20
O=C(c1ccc(F)cc1)N1CCN2C(=O)c3ccccc3C12c1ccc(C(F)(F)F)cc1 (racemic)	0.51	> 20
Cc1ccc(C23c4ccccc4C(=O)N2CCN3C(=O)c2ccc(F)cc2)cc1 (racemic)	0.18	> 20
CCc1ccc(C23c4ccccc4C(=O)N2CCN3C(=O)c2ccc(F)cc2)cc1 (racemic)	0.21	> 18
CCCc1ccc(C23c4ccccc4C(=O)N2CCN3C(=O)c2ccc(F)cc2)cc1 (racemic)	0.27	18
CC(C)c1ccc(C23c4ccccc4C(=O)N2CCN3C(=O)c2ccc(F)cc2)cc1 (racemic)	1.2	> 20
O=C(c1ccc(F)cc1)N1CCN2C(=O)c3ccccc3C12c1ccccn1 (racemic)	> 20	> 20
O=C(c1ccc(F)cc1)N1CCN2C(=O)c3ccccc3C12c1cccnc1 (racemic)	10	> 20
COc1ccc(C23c4ccccc4C(=O)N2CCN3C(=O)c2ccc(F)cc2)cc1 (racemic)	0.53	> 20
O=C(c1ccc(F)cc1)N1CCN2C(=O)c3ccccc3C12c1ccc(O)cc1 (racemic)	11	> 20
CCOc1ccc(C23c4ccccc4C(=O)N2CCN3C(=O)c2ccc(F)cc2)cc1 (racemic)	0.2	> 20
CCCOc1ccc(C23c4ccccc4C(=O)N2CCN3C(=O)c2ccc(F)cc2)cc1 (racemic)	0.63	> 20
CC(C)Oc1ccc(C23c4ccccc4C(=O)N2CCN3C(=O)c2ccc(F)cc2)cc1 (racemic)	1.1	> 20
O=C(c1ccc(F)cc1)N1CCN2C(=O)c3ccccc3C12c1ccc(OCC2CC2)cc1 (racemic)	0.079	> 20
N#CCOc1ccc(C23c4ccccc4C(=O)N2CCN3C(=O)c2ccc(F)cc2)cc1 (racemic)	0.24	> 17
COCCOc1ccc(C23c4ccccc4C(=O)N2CCN3C(=O)c2ccc(F)cc2)cc1 (racemic)	0.25	> 16
COC(=O)COc1ccc(C23c4ccccc4C(=O)N2CCN3C(=O)c2ccc(F)cc2)cc1 (racemic)	3.3	> 16
NC(=O)COc1ccc(C23c4ccccc4C(=O)N2CCN3C(=O)c2ccc(F)cc2)cc1 (racemic)	1	11
CC(=O)COc1ccc(C23c4ccccc4C(=O)N2CCN3C(=O)c2ccc(F)cc2)cc1 (racemic)	0.86	> 16
O=C(c1ccc(F)cc1)N1CCN2C(=O)c3ccccc3C12c1cccc(Cl)c1 (racemic)	0.19	> 18
N#CCOc1cccc(C23c4ccccc4C(=O)N2CCN3C(=O)c2ccc(F)cc2)c1 (racemic)	3.4	> 17
COCCOc1cccc(C23c4ccccc4C(=O)N2CCN3C(=O)c2ccc(F)cc2)c1 (racemic)	> 16	> 16
O=C1c2ccccc2C2(c3ccc(Cl)cc3)N1CCN2c1ccccc1 (racemic)	> 20	> 20
O=C1c2ccccc2C2(c3ccc(Cl)cc3)N(Cc3ccc(F)cc3)CCN12 (racemic)	> 20	16
O=C(Cc1ccc(F)cc1)N1CCN2C(=O)c3ccccc3C12c1ccc(Cl)cc1 (racemic)	0.97	> 20
